Reference: ChEMBL document CHEMBL2151003, “Synthesis and antitumor activity of ring A modified glycyrrhetinic acid derivatives” (Eur J Med Chem, 2011)
The source made the active and inactive calls. The rule behind the calls is not given here.

Columns and labels:
DLD-1 = experiment: Cytotoxicity against human DLD1 cells after 96 hrs by SRB assay; format: functional, cell-based
Summary of the method: (§1)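 Monolayer cultures in RPMI 1640 with 10% heat-inactivated FBS and penicillin/streptomycin, 37 °C, 5% CO2. Exponentially growing cells were seeded, then treated 24 h later with serial dilutions (0–30 µM; DMSO or DMF ≤0.5% final) for 96 h. Cells were fixed with 10% TCA at 4 °C, stained with 0.4% SRB and solubilized in 10 mM Tris base; A570 was read. IC50 came from semi-log dose–response curves, ≥3 independent experiments.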

A549 [1] = experiment: Induction of apoptosis in human A549 cells assessed as appearance of green fluorescent cells at 20 uM after 24 to 48 hrs by acridine orange/ethidium bromide staining based fluorescence microscopy; format: functional, cell-based
Summary of the method: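 Approx. 500,000 A549 cells per flask were grown 24 h, then exposed to compound-containing medium for 24–48 h. Cells from the supernatant were pelleted, washed and resuspended in PBS, mixed with AO/EB and examined by fluorescence microscopy. Green fluorescence was scored as apoptotic and red nuclei as necrotic; the read-out is qualitative.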

8505C = experiment: Cytotoxicity against human 8505C cells after 96 hrs by SRB assay; format: functional, cell-based; summary of the method: as §1
A549 [2] = experiment: Cytotoxicity against human A549 cells after 96 hrs by SRB assay; format: functional, cell-based; summary of the method: as §1
[3] = Cytotoxicity against human Lipo cells after 96 hrs by SRB assay; format: functional, cell-based; summary of the method: as §1
A549 [4] = experiment: Induction of apoptosis in human A549 cells assessed as apoptotic effect at 20 uM after 24 to 48 hrs by trypan blue cell counting analysis; format: functional
Summary of the method: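 A549 cells (approx. 500,000 per flask) were grown 24 h, then given compound-containing medium for about 24–48 h. Collected cells were pelleted, washed in PBS and mixed 1:1 with 0.4% trypan blue in PBS, pH 7.2. An automated counter distinguished cells with intact and with damaged membranes. Results are % apoptosis ± standard error, 6 experiments each.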

SW-1736 = experiment: Cytotoxicity against human SW1736 cells after 96 hrs by SRB assay; format: functional, cell-based; summary of the method: as §1
[5] = Cytotoxicity against human A253 cells after 96 hrs by SRB assay; format: functional, cell-based; summary of the method: as §1
[6] = Cytotoxicity against human 518A2 cells after 96 hrs by SRB assay; format: functional, cell-based; summary of the method: as §1
A2780 = experiment: Cytotoxicity against human A2780 cells after 96 hrs by SRB assay; format: functional, cell-based; summary of the method: as §1
MCF7 = experiment: Cytotoxicity against human MCF7 cells after 96 hrs by SRB assay; format: functional, cell-based; summary of the method: as §1
HCT-116 = experiment: Cytotoxicity against human HCT116 cells after 96 hrs by SRB assay; format: functional, cell-based; summary of the method: as §1
A-431 = experiment: Cytotoxicity against human A431 cells after 96 hrs by SRB assay; format: functional, cell-based; summary of the method: as §1
HT-29 = experiment: Cytotoxicity against human HT-29 cells after 96 hrs by SRB assay; format: functional, cell-based; summary of the method: as §1

Row | Structure (SMILES) | IC50 (DLD-1) | Activity (A549 [1]) | IC50 (8505C) | IC50 (A549 [2]) | IC50 [3] | Activity (A549 [4]) | IC50 (SW-1736) | IC50 [5] | IC50 [6] | IC50 (A2780) | IC50 (MCF7) | IC50 (HCT-116) | IC50 (A-431) | IC50 (HT-29)
1 | COC(=O)[C@@]1(C)CC[C@]2(C)CC[C@]3(C)C(=CC(=O)[C@@H]4[C@@]5(C)CC[C@H](OC(=O)[C@@H](N)CSCc6ccccc6)C(C)(C)[C@@H]5CC[C@]43C)[C@@H]2C1 | > 30 µmol | Active | 15.45 µmol | 17.9 µmol | 16.72 µmol | 60.64% | 15.69 µmol | 15.84 µmol | 16.78 µmol |  |  |  |  | 
2 | CCCCCCCCO/N=C1\CC[C@]2(C)[C@H]3C(=O)C=C4[C@@H]5C[C@@](C)(C(=O)OC)CC[C@]5(C)CC[C@@]4(C)[C@]3(C)CC[C@H]2C1(C)C | > 30 µmol |  | > 30 µmol | > 30 µmol | > 30 µmol |  | 17.77 µmol | > 30 µmol | > 30 µmol | 19.73 µmol | 26.35 µmol |  |  | 
3 | COC(=O)[C@@]1(C)CC[C@]2(C)CC[C@]3(C)C(=CC(=O)[C@@H]4[C@@]5(C)CC[C@H](OC(=O)CCC(=O)O)C(C)(C)[C@@H]5CC[C@]43C)[C@@H]2C1 | > 30 µmol |  | > 30 µmol | > 30 µmol | > 30 µmol |  |  | > 30 µmol | > 30 µmol |  |  |  |  | 
4 | CCOC(=O)[C@@]1(C)CC[C@]2(C)CC[C@]3(C)C(=CC(=O)[C@@H]4[C@@](C)(CCC(=O)O)[C@H](C(C)(C)O)CC[C@]43C)[C@@H]2C1 | > 30 µmol |  | > 30 µmol | > 30 µmol | > 30 µmol |  | > 30 µmol | > 30 µmol | > 30 µmol | > 30 µmol | > 30 µmol |  |  | 
5 | CCOC(=O)[C@@]1(C)CC[C@]2(C)CC[C@]3(C)C(=CC(=O)[C@@H]4[C@@]5(C)C[C@H]6O[C@H]6C(C)(C)[C@@H]5CC[C@]43C)[C@@H]2C1 | > 30 µmol |  |  | > 30 µmol | > 30 µmol |  |  | > 30 µmol | > 30 µmol |  | > 30 µmol | > 30 µmol | > 30 µmol | > 30 µmol
6 | COC(=O)[C@@]1(C)CC[C@]2(C)CC[C@]3(C)C(=CC(=O)[C@@H]4[C@@]5(C)CC[C@H](OC(=O)[C@@H](N)CSSC[C@H](N)C(=O)O[C@H]6CC[C@]7(C)[C@H]8C(=O)C=C9[C@@H]%10C[C@@](C)(C(=O)OC)CC[C@]%10(C)CC[C@@]9(C)[C@]8(C)CC[C@H]7C6(C)C)C(C)(C)[C@@H]5CC[C@]43C)[C@@H]2C1 | > 30 µmol | Active | 15.1 µmol | 18.75 µmol | 22.6 µmol | 40.91% | 16.82 µmol | 19.07 µmol | 24.54 µmol |  |  |  |  | 
7 | COC(=O)[C@@]1(C)CC[C@]2(C)CC[C@]3(C)C(=CC(=O)[C@@H]4[C@@]5(C)Cc6nccnc6C(C)(C)[C@@H]5CC[C@]43C)[C@@H]2C1 | > 30 µmol |  | > 30 µmol | > 30 µmol | > 30 µmol |  | > 30 µmol | > 30 µmol | > 30 µmol | > 30 µmol | > 30 µmol |  |  | 
8 | C=C(C)[C@@H]1CC[C@]2(C)[C@H](C(=O)C=C3[C@@H]4C[C@@](C)(C(=O)OCC)CC[C@]4(C)CC[C@]32C)[C@@]1(C)CCC(=O)OCC | > 30 µmol |  | > 30 µmol | > 30 µmol | > 30 µmol |  | 26.74 µmol | > 30 µmol | 9.28 µmol | 5.89 µmol | 25.42 µmol |  |  | 
9 | CCOC(=O)[C@@]1(C)CC[C@]2(C)CC[C@]3(C)C(=CC(=O)[C@@H]4[C@@]5(C)CC=CC(C)(C)[C@@H]5CC[C@]43C)[C@@H]2C1 | > 30 µmol |  |  | > 30 µmol | > 30 µmol |  |  | > 30 µmol | > 30 µmol |  | > 30 µmol | > 30 µmol | > 30 µmol | > 30 µmol
10 | CCOC(=O)[C@@]1(C)CC[C@]2(C)CC[C@]3(C)C(=CC(=O)[C@@H]4[C@@]5(C)CC[C@H](OC(=O)CCC(=O)O)C(C)(C)[C@@H]5CC[C@]43C)[C@@H]2C1 | > 30 µmol |  | > 30 µmol | > 30 µmol | > 30 µmol |  |  | > 30 µmol | 28.99 µmol |  |  |  |  | 
11 | COC(=O)[C@@]1(C)CC[C@]2(C)CC[C@]3(C)C(=CC(=O)[C@@H]4[C@@]5(C)CC[C@H](OC(=O)[C@H](CSCc6ccccc6)NC(=O)OC(C)(C)C)C(C)(C)[C@@H]5CC[C@]43C)[C@@H]2C1 | > 30 µmol |  | > 30 µmol | > 30 µmol | > 30 µmol |  | > 30 µmol | > 30 µmol | > 30 µmol |  |  |  |  | 
12 | C=C(C)[C@@H]1CC[C@]2(C)[C@H](C(=O)C=C3[C@@H]4C[C@@](C)(C(=O)OCC)CC[C@]4(C)CC[C@]32C)[C@@]1(C)CCC(=O)O | > 30 µmol |  | > 30 µmol | > 30 µmol | > 30 µmol |  | > 30 µmol | > 30 µmol | > 30 µmol | > 30 µmol | > 30 µmol |  |  | 
13 | COC(=O)[C@@]1(C)CC[C@]2(C)CC[C@]3(C)C(=CC(=O)[C@@H]4[C@@]5(C)CC[C@H](OC(=O)[C@H](CO[Si](C)(C)C(C)(C)C)NC(=O)OC(C)(C)C)C(C)(C)[C@@H]5CC[C@]43C)[C@@H]2C1 | > 30 µmol |  | > 30 µmol | > 30 µmol | > 30 µmol |  |  | 28.59 µmol | > 30 µmol |  |  |  |  | 
14 | CCOC(=O)[C@@]1(C)CC[C@]2(C)CC[C@]3(C)C(=CC(=O)[C@@H]4[C@@]5(C)CCC(=O)C(C)(C)[C@@H]5CC[C@]43C)[C@@H]2C1 | > 30 µmol |  | > 30 µmol | > 30 µmol | > 30 µmol |  | > 30 µmol | > 30 µmol | > 30 µmol | > 30 µmol | > 30 µmol |  |  | 
15 | CCOC(=O)[C@@]1(C)CC[C@]2(C)CC[C@]3(C)C(=CC(=O)[C@@H]4[C@@]5(C)CCC(=O)OC(C)(C)[C@@H]5CC[C@]43C)[C@@H]2C1 | > 30 µmol |  | > 30 µmol | > 30 µmol | > 30 µmol |  | 12.71 µmol | 28.73 µmol | > 30 µmol | 15 µmol | 20.58 µmol |  |  | 
16 | COC(=O)[C@@]1(C)CC[C@]2(C)CC[C@]3(C)C(=CC(=O)[C@@H]4[C@@]5(C)CC/C(=N\OC(C)C)C(C)(C)[C@@H]5CC[C@]43C)[C@@H]2C1 | > 30 µmol |  | > 30 µmol | > 30 µmol | > 30 µmol |  | > 30 µmol | > 30 µmol | > 30 µmol | > 30 µmol | > 30 µmol |  |  | 
17 | COC(=O)[C@@]1(C)CC[C@]2(C)CC[C@]3(C)C(=CC(=O)[C@@H]4[C@@]5(C)CC[C@H](OS(=O)(=O)c6ccc(C)cc6)C(C)(C)[C@@H]5CC[C@]43C)[C@@H]2C1 | > 30 µmol |  | > 30 µmol | > 30 µmol | > 30 µmol |  |  | > 30 µmol | > 30 µmol |  |  |  |  | 
18 | COC(=O)[C@@]1(C)CC[C@]2(C)CC[C@]3(C)C(=CC(=O)[C@@H]4[C@@]5(C)CC[C@H](OC(=O)[C@H](CSC(=O)OC(C)(C)C)NC(=O)OC(C)(C)C)C(C)(C)[C@@H]5CC[C@]43C)[C@@H]2C1 | > 30 µmol |  | > 30 µmol | > 30 µmol | > 30 µmol |  | > 30 µmol | > 30 µmol | > 30 µmol |  |  |  |  | 
19 | COC(=O)[C@@]1(C)CC[C@]2(C)CC[C@]3(C)C(=CC(=O)[C@@H]4[C@@]5(C)CCC(=O)C(C)(C)[C@@H]5CC[C@]43C)[C@@H]2C1 | > 30 µmol |  | > 30 µmol | > 30 µmol | > 30 µmol |  | 29.09 µmol | > 30 µmol | > 30 µmol | > 30 µmol | > 30 µmol |  |  | 
